# Experimental data: PubChem BioAssay AID1656 (Sanford-Burnham Center for Chemical Genomics, 2009)
# Screen size: about 240,000 compounds; about 950 (0.4%) were called active.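 How the source made its calls: active means lipid droplet intensity inhibited by at least 50%, with more than 500 cells counted; inconclusive means wells with under 300 cells, treated as cytotoxic; inactive means the rest.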 Many of the other results were omitted from the sample, so actives are more common in it than they were.
# Assay: inhibitors of hepatocyte lipid droplet formation, primary screen, imaging, high-throughput imaging, BODIPY stain (AID 1656);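 on cell count: cells counted across two imaged fields per well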
# Settings: AML12 mouse hepatocytes, oleate lipid droplets, at 6.5 µM; cell count: measured here: cell count, cytotoxicity flag; inhibition: stronger effect = higher value
# How it was run: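 material = mouse AML12 hepatocyte cell line, fixed after treatment | also added = 100 µM oleic acid challenge | doses = compound at 6.5 µM only | schedule = overnight exposure | technique = Image-based BODIPY and DAPI two-channel analysis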
SMILES,cell count,inhibition
CCN(CC)c1ccc(NC(=O)CCc2nnc3ccc(N4CCCCC4)nn23)c(C)c1,801 cells,3.4% (inactive)
COc1cc(SC)ccc1C(=O)N(Cc1ccccc1)c1ccccc1,608 cells,-8.6% (inactive)
COc1ccc(CCNC(=O)CCc2cn(C)c3ccccc23)c(OC)c1,811 cells,15.9% (inactive)
CC1CCCN(CCCNC(=O)CN2C(=O)COc3ccc(S(=O)(=O)N4CCOCC4)cc32)C1 (stereo not drawn),780 cells,-12.4% (inactive)
COc1ccc(/C=C(/CC(=O)Nc2ccc(C)cc2)c2nc3ccccc3s2)cc1,713 cells,-0.1% (inactive)
COc1ccc(C(C(=O)NC(C)(C)C)N(Cc2ccc(F)cc2)C(=O)CCC(=O)Nc2cc(C)on2)cc1 (stereo not drawn),757 cells,96.7% (active)
Cc1cc(N2CCN(c3ccccc3)CC2)nc(N2CCOCC2)n1,649 cells,-5.7% (inactive)
O=S(=O)(c1ccc(Cl)cc1)c1nc(-c2ccco2)oc1N1CCCCC1,633 cells,-18% (inactive)
Cc1cc(-n2nc(C)cc2C)n2nc(C)c(-c3ccccc3)c2n1,801 cells,10% (inactive)
CCN(C(=O)COc1ccc(C(=O)c2ccccc2)cc1)c1ccccc1,592 cells,-18.3% (inactive)
CCOC(=O)C1(Cc2ccccc2C)CCCN(C(=O)CCc2c(C)noc2C)C1 (stereo not drawn),656 cells,-27.4% (inactive)
CC(C)CCn1c(=O)c2c(nc3n2CCCN3Cc2ccccc2)n(C)c1=O,827 cells,-12.4% (inactive)
COc1cc(/C=N/NC(=O)c2cccnc2)ccc1OC(=O)c1cccc(Br)c1,669 cells,-11.9% (inactive)
CCCNC(=O)CCc1c(C)nc2c(c(C)nn2-c2ccc(C)cc2)c1C,848 cells,10.2% (inactive)
CCOc1ccccc1NC(=S)N1CCN(c2cccc(C)c2C)CC1,777 cells,-21% (inactive)
CN(CC1CCCO1)S(=O)(=O)c1ccc(C(=O)Nc2ccc([N+](=O)[O-])cc2)cc1 (stereo not drawn),854 cells,0.6% (inactive)
Cc1ccc(O)c(/C=N/NC(=O)COc2ccc3c(C)cc(=O)oc3c2)c1,786 cells,-1.7% (inactive)
CCc1cccc(NC(=O)CCCN2C(=O)C(c3ccccc3)Oc3cccnc32)c1 (stereo not drawn),663 cells,-3.4% (inactive)
COC(=O)c1ccc(COc2ccc(/C=C/C(=O)c3ccc(OC)c(CSCC(=O)O)c3)cc2OC)cc1,891 cells,-2% (inactive)
COc1cc(/C=C/C(=O)N2CCc3ccccc3C2)cc(OC)c1OC,825 cells,0% (inactive)
O=[N+]([O-])c1ccccc1N/N=C1\CCc2ccccc21,658 cells,60.3% (active)
OC(c1nnc(-c2ccccc2)o1)c1cccs1 (stereo not drawn),773 cells,16.7% (inactive)
COc1ccc(OC)c(CNC(=O)CCc2nc(-c3cccs3)no2)c1,746 cells,-2% (inactive)
Cc1cc(N2CCCC2)n2nc(C)c(-c3ccccc3)c2n1,697 cells,51.4% (active)
Cc1sc2nc(SCCO)n(-c3ccccc3)c(=O)c2c1C,835 cells,-15% (inactive)
Cc1ccc2cc(C)c(N3CCN(c4ccc(F)cc4)CC3)nc2c1,820 cells,15% (inactive)
COc1cccc(NC(=O)CN(C)C(=O)c2ccccc2CCc2ccccc2)c1,836 cells,-9.7% (inactive)

SMILES,cell count,inhibition
COc1ccc(OC)c(-c2csc(-c3cccs3)n2)c1,816 cells,69.1% (active)
C/C(=N\NC(=O)COc1ccc(C)cc1[N+](=O)[O-])c1ccc2c(c1)OCCO2,706 cells,-6.5% (inactive)
COc1cc2ccccc2cc1C(=O)Nc1ccc(N2CCOCC2)cc1,835 cells,-4.2% (inactive)
COc1cc(/C=N/NC(=O)Nc2ccccc2)ccc1OCCOc1ccccc1C,674 cells,94.6% (active)
Cc1ccc(NC(=O)CN2CCc3ccccc3C2)cc1,793 cells,7.1% (inactive)
CC(C)c1ccc(NC2CCCN(C(=O)c3ccncc3)C2)cc1 (stereo not drawn),631 cells,-2.4% (inactive)
COc1ccc(CCNC(=O)CS(=O)(=O)Cc2nc(-c3ccc(C)cc3)oc2C)cc1OC,750 cells,11.2% (inactive)
Cn1c(=O)cc(SCC(=O)N2CCCC2)c2cc(Cl)ccc21,775 cells,9% (inactive)
CN(C)c1ccc(/C=N/Nc2cc(N3CCOCC3)nc(N3CCOCC3)n2)cc1,716 cells,-2.2% (inactive)
CC1CCN(c2nc3c(c(=O)[nH]c(=O)n3C)n2CCCc2ccccc2)CC1,572 cells,-14.6% (inactive)
Cc1c(C=O)c2ccccc2n1CCOc1ccccc1,839 cells,-1% (inactive)
CCCCN1C(=O)/C(=C2/C=CC=CN2C)SC1=S,765 cells,-17.5% (inactive)
N#C/C(=C\c1ccccc1C(F)(F)F)C(=O)Nc1ccccc1F,614 cells,1.8% (inactive)
Cc1ccc(-c2csc(NC(=O)Cc3cccs3)n2)cc1C,732 cells,12.4% (inactive)
O=C(C1CCCN(S(=O)(=O)c2ccc([N+](=O)[O-])cc2)C1)N1CCCCC1 (stereo not drawn),814 cells,0.4% (inactive)
CCOC(=O)c1cccc(NC(=O)CCc2nnc3ccc(N4CCOCC4)nn23)c1,652 cells,-5.8% (inactive)
Cc1c2cnn(CC(=O)NCCCN3CC(C)CC(C)C3)c(=O)c2c(C)n1Cc1ccc(Cl)cc1 (stereo not drawn),643 cells,-27.4% (inactive)
COc1ccc(C(=O)Nc2ccccc2C(=O)NCc2ccco2)cc1,738 cells,-20.2% (inactive)
CCC1=Nc2cc(C(=O)NCCN3CCCC3)ccc2Sc2ccc(C)cc21,726 cells,4.6% (inactive)
Cc1cccc2c1cnn2C(=O)CCC(=O)NC1CCCCC1,740 cells,-7.9% (inactive)
CNC[C@H](CC1CCCCC1)NC[C@H](NCCC1CCCC1)[C@H](C)O,688 cells,1.2% (inactive)
COc1ccccc1N1CCN(S(=O)(=O)c2ccc3c(c2)NC(=O)CS3)CC1,687 cells,-12.7% (inactive)
O=C(/C=C/c1ccc([N+](=O)[O-])o1)NNC(=O)c1ccc(F)cc1,473 cells,-82% (inactive)
C(=N/Nc1cc(N2CCOCC2)nc(N2CCOCC2)n1)/c1ccccc1,583 cells,120% (active)
CCC(=O)N1CCN(c2ccccc2NC(=O)COc2cccc(C)c2C)CC1,823 cells,-15% (inactive)
C(=N\N1CCN(c2ccccn2)CC1)/C1=C(N2CCOCC2)C(=C/c2ccccc2)/CC1,680 cells,-4.6% (inactive)
CCCCN1C(=O)/C(=C/C=C2/C=Cc3ccccc3N2CC)SC1=S,734 cells,56.1% (active)

SMILES,cell count,inhibition
Cc1ccc(Nc2ccc(C(N)=O)cc2[N+](=O)[O-])cc1,630 cells,-6.1% (inactive)
COc1ccc(-c2c(C#Cc3ccccc3)c3ccccc3n2C)cc1,742 cells,-11.3% (inactive)
COc1ccc(C(CNC(=O)COc2ccccc2OC)N2CCCCC2)cc1 (stereo not drawn),697 cells,-15% (inactive)
COc1ccc(C(=O)NC2CC(C)(C)Cc3c2cnn3-c2ccccc2C)o1 (stereo not drawn),621 cells,-21% (inactive)
CCOC(=O)C1=C(C)OC(N)=C(C#N)C1c1cncc(-c2ccc(F)cc2)c1 (stereo not drawn),619 cells,-2.2% (inactive)
CCOC(=O)C1=C(CC)OC(N)=C(C#N)C1c1ccc(F)cc1F (stereo not drawn),769 cells,70.2% (active)
COc1cccc(N(CC(=O)NC2CCCCCC2)S(=O)(=O)c2ccccc2)c1,750 cells,2.3% (inactive)
O=C(c1ccc(OC2CCN(C/C=C/c3ccc(F)cc3)CC2)cc1)N1CCCCC1,815 cells,2% (inactive)
COc1ccc(C(=O)N2CCCCC2C(=O)Nc2ccc(-n3nc(C)cc3C)cc2)o1 (stereo not drawn),694 cells,-12.1% (inactive)
CC(=O)c1ccc(NC(=O)c2sc3nc4n(c(=O)c3c2C)CCCCC4)cc1,749 cells,9.9% (inactive)
CC1CC(C)CN(CCOc2cccc3ccccc23)C1 (stereo not drawn),797 cells,-2.9% (inactive)
CN(C(=O)c1cc2c(=O)n3ccccc3nc2s1)C1CCCCC1,654 cells,-14.1% (inactive)
CCCN(CCC)c1ccc(C(O)c2nnc(-c3ccccc3)o2)cc1 (stereo not drawn),691 cells,69.3% (active)
COc1ccccc1CCNS(=O)(=O)c1cc2c3c(c1)C(C)C(=O)N3CCC2 (stereo not drawn),707 cells,-4% (inactive)
CCOC(=O)CC1(NC(=O)c2cc(COc3cncc(Cl)c3)on2)CCCCC1,665 cells,11.8% (inactive)
O=C(c1ccccc1)N1N=C(c2ccccc2O)CC1c1ccc(Br)cc1 (stereo not drawn),868 cells,1.5% (inactive)
CC(Nc1nc(C(F)(F)F)nc2ccccc12)c1cccs1 (stereo not drawn),808 cells,-12.3% (inactive)
CCn1c(SCc2cccc(C(=O)O)c2)nnc1-c1ccc(Cl)cc1,802 cells,11.8% (inactive)
CCCN1CCn2c3c(c4cc(Br)ccc42)CCCC31 (stereo not drawn),795 cells,-5.9% (inactive)
CCCc1cc(=O)oc2cc(OCC(=O)Nc3ccc(CN4CCOCC4)cc3)c(Cl)cc12,636 cells,-0.7% (inactive)
CCOC(=O)[C@H]1[C@H]2COc3cc(OC)ccc3[C@@H]2N2C(=O)N(c3ccc(Br)cc3)C(=O)[C@@]12C,831 cells,-8.9% (inactive)
C=C(C)Cn1c(N2CCCC2)nc2c1c(=O)[nH]c(=O)n2C,632 cells,-2.2% (inactive)
Cc1cc(NC(=O)CSc2nc(C(C)C)nc3sc4c(c23)CCC(C)C4)no1 (stereo not drawn),668 cells,105% (active)
Cc1ccc(-n2nc3c(=O)n(C(C)C(=O)NCc4ccc5c(c4)OCO5)nc(C)c3c2C)cc1 (stereo not drawn),665 cells,15.4% (inactive)
COc1ccc(/C=C(/NC(=O)c2ccco2)C(=O)Nc2ccc(C(C)=O)cc2)cc1,829 cells,8.8% (inactive)
